According to ChEMBL document CHEMBL2203130, “Sulfanylphthalonitrile analogues as selective and potent inhibitors of monoamine oxidase B” (Bioorg Med Chem Lett, 2012):

Columns and labels:
[1] = target: T1, Amine oxidase [flavin-containing] B (Homo sapiens, UniProt P27338); experiment: Inhibition of human recombinant MAOB expressed in insect cell microsomes using kynuramine as substrate after 20 mins by fluorescence spectrophotometric analysis; parameters: species or system Microsome
T1 sequence (P27338 whole entry): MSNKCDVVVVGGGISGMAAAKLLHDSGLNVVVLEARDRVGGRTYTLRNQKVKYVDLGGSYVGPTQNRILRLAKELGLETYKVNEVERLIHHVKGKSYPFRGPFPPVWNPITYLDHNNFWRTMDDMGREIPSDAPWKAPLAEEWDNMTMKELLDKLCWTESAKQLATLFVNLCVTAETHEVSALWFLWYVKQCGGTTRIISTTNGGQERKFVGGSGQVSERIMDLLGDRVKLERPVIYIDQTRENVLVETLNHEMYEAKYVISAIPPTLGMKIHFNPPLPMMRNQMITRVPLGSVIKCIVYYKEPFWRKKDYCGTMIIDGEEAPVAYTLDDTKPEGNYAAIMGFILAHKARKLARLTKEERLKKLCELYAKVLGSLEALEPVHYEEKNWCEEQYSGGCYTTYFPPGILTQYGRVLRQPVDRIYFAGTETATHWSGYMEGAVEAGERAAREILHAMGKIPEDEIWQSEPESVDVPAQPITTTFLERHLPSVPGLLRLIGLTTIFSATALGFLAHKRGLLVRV

[2] = target: T2, Amine oxidase [flavin-containing] A (Homo sapiens, UniProt P21397); experiment: Inhibition of human recombinant MAOA expressed in insect cell microsomes using kynuramine as substrate after 20 mins by fluorescence spectrophotometric analysis; parameters: species or system Microsome
T2 sequence (P21397 whole entry): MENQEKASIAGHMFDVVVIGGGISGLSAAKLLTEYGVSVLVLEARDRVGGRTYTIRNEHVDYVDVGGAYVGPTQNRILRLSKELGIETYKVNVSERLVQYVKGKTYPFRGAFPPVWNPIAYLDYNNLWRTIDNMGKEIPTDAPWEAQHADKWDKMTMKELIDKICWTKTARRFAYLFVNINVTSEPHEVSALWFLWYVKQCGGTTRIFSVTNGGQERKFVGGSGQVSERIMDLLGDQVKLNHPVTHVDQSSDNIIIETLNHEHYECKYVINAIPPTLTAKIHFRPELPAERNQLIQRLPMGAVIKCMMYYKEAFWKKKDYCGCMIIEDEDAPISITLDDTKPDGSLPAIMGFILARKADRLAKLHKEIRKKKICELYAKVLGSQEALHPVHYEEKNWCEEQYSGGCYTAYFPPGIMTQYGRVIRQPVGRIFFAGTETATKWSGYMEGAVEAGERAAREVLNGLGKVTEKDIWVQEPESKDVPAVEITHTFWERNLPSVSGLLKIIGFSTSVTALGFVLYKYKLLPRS
Outline: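 Recombinant human MAO-A at 0.0075 mg protein/mL, started with enzyme, in 100 mM potassium phosphate pH 7.4 made isotonic with KCl, 4% DMSO. Inhibitor 0.003–100 µM, kynuramine 45 µM final. 20 min at 37 °C, stopped with NaOH. 4-Hydroxyquinoline read by fluorescence against a calibration curve. IC50 from one-site competition fit, triplicate, mean ± SD.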

Homo sapiens [3] = organism: Homo sapiens; experiment: Selectivity index, ratio of IC50 for human recombinant MAOA to IC50 for human recombinant MAOB
Outline: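 Ratio of IC50 for MAO-A to IC50 for MAO-B. Both IC50s from the kynuramine fluorescence assay: MAO-A with 45 µM kynuramine, MAO-B with 30 µM. Each run in triplicate.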

Homo sapiens [4] = organism: Homo sapiens; experiment: Selectivity index, ratio of Ki for human recombinant MAOA to Ki for human recombinant MAOB
Outline: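 Ki values derived from IC50s by the Cheng–Prusoff equation. MAO-A used [S] 45 µM and Km 16.1 µM; MAO-B used [S] 30 µM and Km 22.7 µM. Index is Ki(MAO-A)/Ki(MAO-B).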

[5] = target: T1, Amine oxidase [flavin-containing] B; experiment: Reversible inhibition of human recombinant MAOB expressed in insect cell microsomes using kynuramine as substrate assessed as residual activity at 100 times IC50 preincubated for 30 mins followed by 100 fold dilution measured after 20 mins by fluorescence spectrophotometric analysis relative to control; parameters: species or system Microsome
Outline: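 Recombinant human MAO-B (0.75 mg/ml) preincubated 30 min at 37 °C with inhibitor at 0, 10 or 100 × IC50 in pH 7.4 isotonic potassium phosphate with 4% DMSO. Diluted 100-fold with kynuramine to 30 µM substrate and 0.0075 mg/mL enzyme. Then 20 min at 37 °C. Residual 4-hydroxyquinoline formation measured by fluorescence, relative to no-inhibitor control. (R)-deprenyl at 10 × IC50 run as comparator.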

[6] = target: T2, Amine oxidase [flavin-containing] A; experiment: Ratio of compound IC50 to clorgyline IC50 for human recombinant MAOA

SMILES | IC50 [1] [nM] | IC50 [2] [nM] | Ratio IC50 (Homo sapiens [3]) | Ratio Ki (Homo sapiens [4]) | Activity [5] [%] | Ratio IC50 [6]
N#Cc1ccc(SC2CCCCC2)cc1C#N | 223 | 5960 | 27 | 16.3 |  | 
N#Cc1ccc(SCc2ccc(Cl)cc2)cc1C#N | 14 | 623 | 45 | 27 |  | 240
N#Cc1ccc(OCc2ccccc2)cc1C#N |  |  | 227 |  |  | 
N#Cc1ccc(Sc2ccccc2)cc1 | 11200 | 36900 | 3.3 | 2 |  | 
N#Cc1ccc(SCc2ccc(Cl)cc2)cc1 | 531 | 20300 | 38 | 23 |  | 
CC(C)CCSc1ccc(C#N)c(C#N)c1 | 242 | 1450 | 6 | 3.7 |  | 
N#Cc1ccc(SCc2ccc(F)cc2)cc1 | 449 | 54700 | 122 | 75 |  | 
N#Cc1ccc(Sc2ccc(Cl)cc2)cc1C#N | 114 | 11100 | 97 | 59.6 |  | 
N#Cc1ccc(Sc2ccccc2)cc1C#N | 2130 | 3580 | 1.7 | 1 |  | 
N#Cc1ccc(Sc2ccc(Br)cc2)cc1C#N | 79 | 19000 | 240 | 147 |  | 
N#Cc1ccc(SCc2ccccc2)cc1C#N | 167 | 9020 | 54 | 33 |  | 
N#Cc1ccc(SCCc2ccccc2)cc1C#N | 124 | 7190 | 58 | 35.5 |  | 

Further lines, with some results ahead:

IC50 [1] [nM] | IC50 [2] [nM] | Ratio IC50 (Homo sapiens [3]) | Ratio Ki (Homo sapiens [4]) | Activity [5] [%] | SMILES | Ratio IC50 [6]
887 | 2780 | 3.1 | 1.9 |  | N#Cc1ccc(SC2CCCC2)cc1C#N | 
 |  | 134 |  |  | N#Cc1ccc(OCc2ccc(Br)cc2)cc1C#N | 
1810 | 54300 | 30 | 18 |  | N#Cc1ccc(SCCc2ccccc2)cc1 | 
1580 | 42400 | 27 | 16 |  | N#Cc1ccc(SCc2ccccc2)cc1 | 
4770 | 9870 | 2.1 | 1.3 |  | N#Cc1ccc(SC2CCCCC2)cc1 | 
25 | 218000 | 8720 | 5330 | 48 | N#Cc1ccc(SCc2ccc(Br)cc2)cc1C#N | 
484 | 129000 | 267 | 163 |  | N#Cc1ccc(SCc2ccc(Br)cc2)cc1 | 
861 | 5590 | 6.5 | 4 |  | COc1ccc(CSc2ccc(C#N)cc2)cc1 | 
34 | 2100 | 62 | 38 |  | N#Cc1ccc(SCc2ccc(F)cc2)cc1C#N | 
 |  | 41 |  |  | N#Cc1ccc(OCc2ccccc2)cc1 | 
4280 | 18200 | 4.3 | 2.6 |  | N#Cc1ccc(Sc2ccc(Cl)cc2)cc1 | 
637 | 8520 | 13 | 8.2 |  | N#Cc1ccc(Sc2ccc(Br)cc2)cc1 | 
67 | 129000 | 1920 | 1180 |  | COc1ccc(CSc2ccc(C#N)c(C#N)c2)cc1 | 
